This note sets out measurements from ChEMBL document CHEMBL1125417, “Development of a series of phenyltetrazole leukotriene D4 (LTD4) receptor antagonists” (J Med Chem, 1992).

Calls of active or inactive are those of the source. The rule behind the calls is not given here.

The target in one test is T1, Cysteinyl leukotriene receptor 1 (Cavia porcellus) (UniProt Q2NNR5).
T1 sequence (whole entry): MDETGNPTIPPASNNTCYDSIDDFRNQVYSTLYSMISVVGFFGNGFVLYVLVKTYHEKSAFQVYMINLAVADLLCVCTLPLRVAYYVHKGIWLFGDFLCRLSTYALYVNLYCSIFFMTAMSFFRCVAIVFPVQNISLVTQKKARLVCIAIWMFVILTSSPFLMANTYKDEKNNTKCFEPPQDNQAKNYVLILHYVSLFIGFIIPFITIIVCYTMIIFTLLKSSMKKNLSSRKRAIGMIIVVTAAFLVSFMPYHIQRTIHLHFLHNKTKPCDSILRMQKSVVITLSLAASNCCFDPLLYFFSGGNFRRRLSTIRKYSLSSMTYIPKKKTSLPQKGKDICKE
Description: Antagonistic activity against leukotriene D4 (LTD4) receptor. In kind it is functional. In a few lines: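 Isolated tissue strips in baths of physiological salt solution (mM: NaCl 118.2, NaHCO₃ 24.8, dextrose 10.0, Ca²⁺ 1.2) at 37 °C, gassed with 95% O₂/5% CO₂, under 0.5 g resting tension. Cumulative LTD₄ concentration–response curves were recorded. Each antagonist was in contact with the tissue for 30 min before the final LTD₄ curve.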
As a reminder, the pKB is the negative decadic logarithm of the KB, by convention in mol/L. For the compound `FC(F)(F)CCCCCOc1ccc(-c2nnn(CCCCc3nnn[nH]3)n2)cc1`, the negative logarithm of the KB (pKB) worked out at 5.82.

Turning to `CCCCCCCCCCOc1ccc(-c2nnn(CCCCc3nnn[nH]3)n2)cc1`, the negative logarithm of the KB (pKB) came out at 5.09.

As to `FC(F)(F)CCCCCCCOc1ccc(-c2nnn(CCCCc3nnn[nH]3)n2)cc1`, the pKB was found to be 5.43.

On to `c1ccc(CCCCCCOc2ccc(-c3nnn(CCCCc4nnn[nH]4)n3)cc2)cc1`, for which the pKB worked out at 5.83.

On to `c1ccc2oc(COc3ccc(-c4nnn(CCCCc5nnn[nH]5)n4)cc3)cc2c1`, for which the pKB came to 6.36.

Consider `O=C(O)CCCCn1nnc(-c2ccc(OCCCCc3ccccc3)cc2)n1`, for which the pKB came out at 5.97.

In the case of `NC(=O)CCCCn1nnc(-c2ccc(OCCCCc3ccccc3)cc2)n1`, the pKB turned out to be 5.41.

Consider `c1ccc(CCCCOc2ccc(-c3nnn(CCCc4nnn[nH]4)n3)cc2)cc1`, for which the pKB was 6.86.

On to `c1ccc(CCCCOc2ccc(-c3nnn(CCCCCc4nnn[nH]4)n3)cc2)cc1`, for which the negative logarithm of the KB (pKB) was 6.54.

The compound `c1ccc2nc(COc3ccc(-c4nnn(CCCCc5nnn[nH]5)n4)cc3)ccc2c1` came in with a pKB of 6.68.

In the next test the test system is Cysteinyl leukotriene receptor 1 (Cavia porcellus). The test can be described thus: Antagonist activity tested against Cysteinyl leukotriene D4 receptor.
For the compound `Cc1ccccc1S(=O)(=O)NC(=O)NC(=O)CCCCn1nnc(-c2ccc(OCCCCc3ccccc3)cc2)n1`, the pKB turned out to be 5.86.

`O=C(O)c1ccc(Cn2nnc(-c3cccc(CSc4ccc5ccccc5n4)c3)n2)cc1` had a negative logarithm of the KB (pKB) of 5.88.

Compound `FC(F)(F)CCCCOc1ccc(-c2nnn(CCCCc3nnn[nH]3)n2)cc1` showed a negative logarithm of the KB (pKB) of 5.92.

For the compound `O=C(O)c1ccccc1Cn1nnc(-c2cccc(CSc3ccc4ccccc4n3)c2)n1`, the pKB was determined as 7.02.

The compound `O=C(O)c1cccc(Cn2nnnc2-c2cccc(CSc3ccc4ccccc4n3)c2)c1` returned a pKB of 6.2.

`O=C(O)c1cccc(Cn2nnc(-c3cccc(CSc4ccc5ccccc5n4)c3)n2)c1`: the pKB came out at 5.62.

The compound `N#CNC(=O)CCCCn1nnc(-c2ccc(OCCCCc3ccccc3)cc2)n1` showed a pKB of 6.1.

`c1ccc(CCCCOc2ccc(-c3nn[nH]n3)cc2)cc1` had a pKB of 5.92.

On to `c1ccc(CCCCCOc2ccc(-c3nnn(CCCCc4nnn[nH]4)n3)cc2)cc1`, for which the pKB was determined as 5.9.

In the case of `CCCOc1ccc(-c2nnn(CCCCc3nnn[nH]3)n2)cc1`, the pKB was 5.52.

Take `c1ccc(CCCCOc2ccc(-c3nnn(CCCCc4nnn[nH]4)n3)cc2)cc1`: the pKB turned out to be 6.91.

In turn, `Cc1ccccc1S(=O)(=O)NC(=O)CCCCn1nnc(-c2ccc(OCCCCc3ccccc3)cc2)n1` yielded a negative logarithm of the KB (pKB) of 5.92.

The compound `c1ccc(CCCOc2ccc(-c3nnn(CCCCc4nnn[nH]4)n3)cc2)cc1` had a pKB of 6.79.

The compound `c1ccc(CCCCOc2ccc(-c3nnnn3CCCCc3nnn[nH]3)cc2)cc1` showed a negative logarithm of the KB (pKB) of 6.31.

As to `c1ccc(CCCCOc2ccc(-c3nnn(CCCCCCc4nnn[nH]4)n3)cc2)cc1`, the negative logarithm of the KB (pKB) came out at 6.24.

Compound `c1ccc(CCCCOc2ccc(-c3nnn(CCCCCCCCc4nnn[nH]4)n3)cc2)cc1` came in with a pKB of 5.7.

Turning to `c1cc(CSc2ccc3ccccc3n2)cc(-c2nnn(CCCCc3nnn[nH]3)n2)c1`, the pKB was determined as 6.57.

`O=C(O)c1ccccc1Cn1nnc(-c2ccc(CSc3ccc4ccccc4n3)cc2)n1`: the pKB was determined as 5.87.

With `c1ccc(CCCCn2nnc(-c3ccc(OCCCCc4nnn[nH]4)cc3)n2)cc1`, the pKB came to 5.8.

`c1ccc(CCOc2ccc(-c3nnn(CCCCc4nnn[nH]4)n3)cc2)cc1` returned a negative-log KB (pKB) of 6.51.

In turn, `c1ccc(CCCCOc2ccc(-c3nnn(CCCCCCCc4nnn[nH]4)n3)cc2)cc1` gave a negative logarithm of the KB (pKB) of 5.96.

With `c1ccc(CCCCOc2cccc(-c3nnn(CCCCc4nnn[nH]4)n3)c2)cc1`, the pKB is 5.38.

With `c1cc(-c2nnn(CCCCc3nnn[nH]3)n2)ccc1OCCCCc1nn[nH]n1`, the pKB result is “inactive”.
